Glyco luc inh: increase of ERlucT glycosylation luciferase signal, primary screen, N-linked glycosylation inhibitor project, D54 ERlucT cells, luminescence, set 2; D54 ERlucT glycosylation luciferase reporter, 24 h; percent of 100 nM tunicamycin response; reporter increase, % at 12.5 µM; actives 0.23% (n = 360,000);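 active = mean luciferase reporter signal, scaled so untreated is 0 and the glycosylation-blocking control 100, at or above a set limit in every replicate; inconclusive = mean reaches the limit but not every replicate does; inactive = mean below the limit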;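 also: luciferase carries N-glycosylation sites so blocking glycosylation raises the light; 0% = median of neutral control wells and 100% = median of 100 nM tunicamycin wells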
CDK5 p35 inh: inhibitors of human CDK5/p35 kinase, primary screen, biochemical, single concentration; Cyclin-dependent kinase 5 (Homo sapiens) + Cyclin-dependent kinase 5 activator 1 (Homo …; Recombinant CDK5/p35, ADP-Glo luminescence, 60 min; inhibition, % at 10 µM; actives 0.01% (n = 330,000);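 active = highest replicate inhibition of at least 50% and at least 75% of replicates reaching 50%; inconclusive = only one of the two criteria met; inactive = both criteria failed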;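 also: plate controls were DMSO neutral control for no effect and GW8510 at 10 µM for full effect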
Target sequence (Q00535 whole entry, looked up): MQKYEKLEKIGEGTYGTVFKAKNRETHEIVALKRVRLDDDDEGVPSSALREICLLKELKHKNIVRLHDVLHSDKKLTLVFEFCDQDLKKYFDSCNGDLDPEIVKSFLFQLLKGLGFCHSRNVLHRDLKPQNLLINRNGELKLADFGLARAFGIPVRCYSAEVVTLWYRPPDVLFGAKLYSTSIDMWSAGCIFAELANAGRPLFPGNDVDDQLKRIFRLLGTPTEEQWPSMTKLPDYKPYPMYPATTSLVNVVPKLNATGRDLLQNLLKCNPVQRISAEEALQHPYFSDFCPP
Target sequence (Q15078 whole entry, looked up): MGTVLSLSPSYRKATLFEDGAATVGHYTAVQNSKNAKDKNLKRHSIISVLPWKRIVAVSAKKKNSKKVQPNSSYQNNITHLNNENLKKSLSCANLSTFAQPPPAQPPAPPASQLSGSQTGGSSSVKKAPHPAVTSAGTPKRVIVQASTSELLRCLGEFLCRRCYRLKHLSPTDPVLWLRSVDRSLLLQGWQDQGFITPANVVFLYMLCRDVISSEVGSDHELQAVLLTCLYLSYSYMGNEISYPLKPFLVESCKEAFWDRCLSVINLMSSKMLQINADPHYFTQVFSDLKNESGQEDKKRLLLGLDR
PvdQ inh: P. aeruginosa PvdQ acylase inhibitors, primary screen, biochemical, fluorescence, plate reader and imaging, single point; purified PvdQ acylase; inhibition, % at 10 µM; actives 0.063% (n = 340,000); in the data active = inhibition above about 30%, passing the limit was not always enough; inconclusive = no clear call, values can overlap the other calls;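 also: 0% = vehicle neutral wells and 100% = reference inhibitor wells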
CAL PDZ FP-1: CAL PDZ peptide-binding inhibitors, primary screen, biochemical, fluorescence polarization, Cer-tagged CAL PDZ, HTS; Golgi-associated PDZ and coiled-coil motif-containing protein (Homo sapiens), Q9HD26; purified CAL PDZ, TMR-peptide fluorescence polarization, 1 h; inhibition, % at 20 µM; actives 0.02% (n = 330,000); AID 504414, 2011;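 active = highest replicate inhibition of at least 40%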;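 also: plate controls were DMSO neutral control wells for no effect and unlabeled competitor peptide control wells for full effect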
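Control set: unlabelled peptide and DMSO controls / Material: purified CerCALP PDZ construct / Timing: 1 h incubation at room temperature before polarization reading / Doses: 20 µM, one dose / Detection: fluorescence polarization (mP)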
CAL PDZ FP-2: untagged CAL PDZ binding inhibitors, primary screen, biochemical, fluorescence polarization, HTS; Golgi-associated PDZ and coiled-coil motif-containing protein (Homo sapiens), Q9HD26; purified CAL PDZ, TMR-peptide fluorescence polarization, 1 h; inhibition, % at 24.9 µM; actives 0.92% (n = 300,000); AID 602252, 2012;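 active = mean inhibition of at least 30% with at least half of replicates also reaching 30%; inconclusive = no clear call, values can overlap the other calls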;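 also: 0% = DMSO neutral control and 100% = excess unlabeled competitor peptide PRC23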
Vif inh: HIV Vif self-association inhibitors, primary screen, imaging, HEK293T, single point; HEK293T cells, Vif self-association by quenched fluorescence, 24 h; inhibition, % at 7.49 µM; actives 0.35% (n = 340,000); in the data active = inhibition above about 50%, passing the limit was not always enough; inconclusive = no clear call, values can overlap the other calls; inactive = below about 31%
Active calls of the source: *; ? = inconclusive; . = not tested or not shown; + = active, no number. In the library only some 1.4% were active in any assay of this set; here they are far more common.

SMILES	Glyco luc inh	CDK5 p35 inh	PvdQ inh	CAL PDZ FP-1	CAL PDZ FP-2	Vif inh
CCOC(=O)C1=C(C)NC(=O)NC1c1ccc(Br)o1 (stereo unspecified)	0	-5	-13	1	0	-2
Cc1ccc(N2CCN(CCCCN3C(=O)C4CCCN4C3=O)CC2)cc1 (stereo unspecified)	-2	1	-17	1	63*	5
COc1ccc(OC)c(-c2nnc3n2N=C(c2ccc(OC)c(OC4CCCC4)c2)CS3)c1	30*	-3	17	-1	6	.
O=C(O)c1ccc(CN2C(=O)c3cccc4c([N+](=O)[O-])ccc(c34)C2=O)cc1	31*	2	-9	0	-6	26
O=C(NCCC1=CCCCC1)C1CCC(=O)N(Cc2cccc(C(F)(F)F)c2)C1 (stereo unspecified)	1	-1	-9	0	36*	12
O=C(Nc1ccc(NC(=S)NC(=O)c2ccco2)cc1)c1ccccc1	-3	1	8	0	-1	13
COc1ccc(CNC(=O)C2CCCN2C(=O)Nc2cccc(Cl)c2)cc1 (stereo unspecified)	1	.	.	.	.	5
CC(=O)O[C@@H]1C[C@@]2(C)[C@@H](CC[C@H]2[C@@H](C)/C=C\CC(C)C)C2=C[C@@H](O)[C@@]3(O)C[C@@H](O)[C@H](O)C[C@]3(CO)[C@]21O	2	.	.	.	.	30
COc1ccc(Br)cc1CN(C)C(=O)C1=CC=CN2CCS(=O)(=O)N=C12	-1	2	4	0	14	1
COc1ccc(/C=N/NC(=S)NCC2CCCO2)cc1 (stereo unspecified)	0	2	14	-1	-7	1
OCCOCCN1CCN(C2=Nc3ccccc3Sc3ccccc32)CC1	-3	2	10	1	-5	?
COc1ccc([C@@H]2[C@@H]3C(=O)N(C(C)(C)C)C(=O)[C@@H]3[C@]3(Cc4ccccc4)C(=O)N(c4cccc(C)c4)C(=O)N23)cc1	56*	0	-11	1	0	7
O=C(Nc1cc(S(=O)(=O)N2CCOCC2)ccc1N1CCCC1)c1ccc(Cl)cc1	11	2	5	1	-4	-10
C/C=C/c1ccc(OCCNCc2ccccc2)c(OC)c1	-1	0	1	1	.	70*
CC(C)CC1NC(=O)N(CC(=O)NC2CCCCC2)C1=O (stereo unspecified)	0	3	-14	-1	0	8
COC(=O)c1ccc(COc2ccccc2/C=C(\C#N)C(=O)Nc2ccccc2C)cc1	5	1	-11	0	-1	3
O=C(NCCC(=O)N1CCCC1)c1ccccc1Cl	3	0	-6	0	39*	6
Nc1ccc(Sc2ccccc2Cl)nc1	-1	1	-10	0	-3	-4
CCN(CC)S(=O)(=O)c1ccc2[nH]c(=O)cc(C(=O)Nc3ccccc3N3CCOCC3)c2c1	-2	0	-15	-1	-5	5
CCN1C(=S)SC(=O)C1=C1C=C(C)N(CCO)C(C)=C1	-6	3	-3	-2	0	+
CC(C)C1C(=O)N(Cc2cn(CCC3OCCCO3)nn2)CCS(=O)(=O)N1Cc1ccc(-c2ccc(Cl)nc2)cc1 (stereo unspecified)	9	.	.	.	.	13
COc1ccc(NC(=O)CCn2c(=S)[nH]c3ccccc3c2=O)cc1Cl	0	.	.	.	.	57*
Cc1ccc(NC(=O)c2cc(Cl)ccc2[N+](=O)[O-])cc1C	-3	0	-3	-3	.	14
C[C@H](NC(=O)N1CCn2c1nc1ccccc12)C(=O)N1CCCCC1	3	1	-8	0	42*	-2
O=C(CNS(=O)(=O)c1ccccc1)OCC(=O)c1cccc([N+](=O)[O-])c1	3	1	-10	0	3	1
SMILES	Glyco luc inh	CDK5 p35 inh	PvdQ inh	CAL PDZ FP-1	CAL PDZ FP-2	Vif inh
O=C(COc1ccc2c(c1)OCO2)NCc1cccs1	-1	-1	-3	-1	-3	14
COC(=O)c1ccc(Cn2nc(C)cc2C)cc1	3	-1	-21	.	112*	5
CC(=O)Nc1ccc(C(=O)N/N=C/C2CC3C=CC2C3)cc1 (stereo unspecified)	1	0	-9	0	.	4
Cc1ccccc1C(=O)NNC(=S)NC(=O)c1ccc(Cl)cc1Cl	1	-1	-2	-2	-4	-4
C=CC[C@H]1Cc2c(cccc2[N+](=O)[O-])[C@H](CC=C)N1	-1	-1	-11	-1	39*	-1
CS(=O)(=O)N(CC(=O)N1CCCC1)C1CCCCC1	10	.	.	.	.	-2
COc1ccc(S(=O)(=O)N2CCCCCC2)cc1NC(C)C(=O)Nc1ccc(NC(C)=O)cc1 (stereo unspecified)	0	1	-11	0	48*	-3
COc1ccc(NCC(=O)Nc2cccc(C(F)(F)F)c2)cc1S(=O)(=O)N1CCOCC1	2	-4	-19	-3	1	.
CCOC(=O)c1cnc2c(C)cc(C)cc2c1NCCCN1CCOCC1	29*	2	5	-1	.	-4
CCCNC(=O)CNC(=O)c1ccc(C#N)cc1	1	0	-5	0	-1	-2
CCOc1ccc(/C=N/NC(=O)c2ccoc2C)cc1OC	-3	6	-17	-1	182*	9
COc1ccc(-c2onc3ccc(Br)cc23)cc1	-3	-1	34*	-1	-5	3
Cc1cc(/C=C2\C(=N)N3C(SCc4ccccc4)=NSC3=NC2=O)c(C)n1Cc1ccccc1	2	1	-12	.	-9	93*
CC(C)OCCCNC(=O)c1cccc2c1C(=O)c1ccc(Cl)cc1S2(=O)=O	1	2	-11	-3	-13	-8
O=C(NCc1nnc(SCC(=O)N2CCCCC2)o1)c1c(F)cccc1Cl	1	-1	-17	-1	78*	-5
CCCCc1cc(=O)oc2c(CN3CCCC3)c(O)c(Cl)cc12	1	-1	-30	-1	0	10
O=C1Nc2ccccc2S/C1=C/Nc1cccc(Cl)c1	-3	1	-10	-1	0	123*
COc1cc2c(cc1OC)C(c1ccccc1)N(C(=O)c1ccccc1)CC2 (stereo unspecified)	34*	-2	-3	-1	-2	-7
COc1cc(-c2nnc(SCC3(c4ccc(Br)cc4)OCCO3)o2)cc(OC)c1OC	49*	-1	0	-1	-3	-2
